Source: PubChem (several laboratories)
APJ antagonist – blocks the human apelin receptor APJ. inhibition, % at 20 µM. AID 2521. P35414. CHO-K1 APJ beta-arrestin complementation, luminescence. 330,000 tested, 0.32% active;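 active means inhibition above about 40% at 20 µM, limit read from the data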;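 further: cells challenged with 10 nM apelin-13 agonist together with compound; plate controls were apelin-13 plus DMSO wells for no effect and DMSO wells lacking apelin-13 for full effect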
EBI2 antag – EBI2 (human) antagonism | P32249 | EBI2 beta-arrestin recruitment, luminescence, 7a,25-OHC stimulated | inhibition, % at 5 µM | 360,000 tested, 0.81% active | AID 651636; in the data active means inhibition above about 38%;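 further: enzyme fragment complementation signal reports receptor beta-arrestin coupling in cells; 0% = agonist plus DMSO wells and 100% = wells without agonist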
CCR6 antag – blocks CCL20-driven beta-arrestin recruitment at human CCR6 | CHO-K1 CCR6 PathHunter beta-arrestin, luminescence, CCL20-stimulated | inhibition, % at 20 µM | 340,000 tested, 0.49% active;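 active means compounds whose inhibition of the agonist-driven luminescence signal at 20 µM reaches about 50%, limit read from the data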;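 further: cells stimulated with CCL20 at 14 nM final; plate controls were DMSO with CCL20 for no effect and DMSO without agonist for full effect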
HTR2A ag – mouse HTR2A agonism via beta-arrestin recruitment; AID 624169; CHO-K1 mHTR2A beta-arrestin complementation, luminescence; percent of 30 µM serotonin response; activation, % at 7.6 µM; 360,000 tested, 0.66% active;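 active means activation above a run cutoff, the mean activation of all tested compounds plus 3 SD, cut at about 14% in these data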;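 further: 0% = plate median of compound wells and 100% = 30 µM serotonin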
Target sequence (P35363 whole entry, looked up): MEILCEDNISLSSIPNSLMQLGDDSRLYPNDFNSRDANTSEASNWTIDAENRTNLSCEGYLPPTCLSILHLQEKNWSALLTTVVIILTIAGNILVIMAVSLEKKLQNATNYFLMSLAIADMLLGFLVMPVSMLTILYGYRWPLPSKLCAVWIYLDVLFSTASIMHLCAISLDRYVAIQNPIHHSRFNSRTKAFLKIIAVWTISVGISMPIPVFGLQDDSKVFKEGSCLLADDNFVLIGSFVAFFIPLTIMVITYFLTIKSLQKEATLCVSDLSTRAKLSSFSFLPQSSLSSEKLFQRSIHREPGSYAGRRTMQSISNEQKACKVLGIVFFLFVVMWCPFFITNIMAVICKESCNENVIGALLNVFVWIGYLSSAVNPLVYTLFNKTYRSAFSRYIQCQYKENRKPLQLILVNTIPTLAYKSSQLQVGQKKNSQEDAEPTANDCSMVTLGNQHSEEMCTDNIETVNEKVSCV
APJ agonist – agonists of human APJ apelin receptor; activation, % at 20 µM; CHO-K1 APJ PathHunter beta-arrestin, luminescence; 0% DMSO wells, 100% apelin; 330,000 tested, 0.11% active; P35414;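 active means activation more than six SD over the plate average, tested at 20 µM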;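 further: 0% = DMSO alone and 100% = apelin-13 at 10 nM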
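Assay system: CHO-K1 cells stably expressing ProLink-tagged human APJ and arrestin–beta-gal acceptor. Compound dosing: 20 µM single point, 1% DMSO. Times: 16-18 h seeding, 90 min dark compound exposure, 60 min detection. Detection: beta-gal luminescence. Evaluation: APJ–arrestin association signal. Controls: negative DMSO alone, positive Apelin-13 at 10 nM.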
CXCR6 block – CXCR6 (human) receptor inhibition. inhibition, % at 20 µM. CHO-K1 PathHunter CXCR6 beta-arrestin, luminescence. O00574. 360,000 tested, 0.36% active; in the data active means inhibition above about 34%, passing the limit was not always enough;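 further: antagonist mode with CXCL16 agonist at 10 nM final; 0% = 10 nM CXCL16 with DMSO and 100% = unstimulated wells without agonist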
EBI2 antag conf – confirmation of human EBI2 receptor antagonists; shares compounds with EBI2 antag; EBI2 beta-arrestin luminescence, 7a,25-OHC antagonism; inhibition, % at 5 µM; 2,400 tested, 29% active; AID 651997;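 active means inhibition of at least 50%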
EBI2 agonist – activates EBI2, counter-screen for EBI2 antagonists | 2,400 tested, under 10 active | activation, % at 5 µM | EBI2-expressing cells, agonist mode, luminescence, 60 min; 0% vehicle, 100% 7α,25-dihydroxycholesterol control | shares compounds with EBI2 antag | AID 652000;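 active means activation of at least 50%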
bGal counter – counter-screen for EBI2 antagonists: E. coli beta-galactosidase inhibition; purified beta-galactosidase, luminescent Galacton Star, 15 min; inhibition, % at 5 µM; 2,400 tested, 1% active; shares compounds with EBI2 antag;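 active means replicate-average signal at least 3 plate SD below neutral wells, shown as high inhibition, flagging enzyme-inhibiting false positives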;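 further: 0% = DMSO wells with enzyme and 100% = wells lacking enzyme; higher means stronger loss of beta-gal luminescence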
The depositor's hits bear a star; nt = not tested or not shown. The list is not random: actives were taken first. Their share in the collection is about 2.1%.

SMILES	APJ antagonist	EBI2 antag	CCR6 antag	HTR2A ag	APJ agonist	CXCR6 block	EBI2 antag conf	EBI2 agonist	bGal counter
COc1ccc(C(C(=O)NC2CCCCC2)N(C(=O)c2snc(C(N)=O)c2N)c2ccc(OC)cc2OC)cc1 (configuration not stated)	11	70*	-1	5	-3	7	73*	-1	9
CC(C)Sc1ccc(C(=O)Nc2ccc(F)cc2F)cn1	-8	45*	13	-2	-1	8	20	0	12
C#CCN(C[C@H]1[C@H](OC(=O)NCc2ccccc2)[C@H](OC(=O)NCc2ccccc2)C[C@H]2C(=O)N(c3ccccc3)C(=O)[C@@H]12)S(=O)(=O)c1ccc(C)cc1	nt	6	nt	-1	nt	3	nt	nt	nt
O=C(NCCO)c1c(-c2ccc3c(c2)OCO3)noc1-c1ccsc1	nt	1	2	12	nt	-8	nt	nt	nt
Clc1cccc(CN2CCc3c([nH]c4ccccc34)C2)c1	-33	27	5	8	11	-4	nt	nt	nt
COc1ccc(N(C(=O)Cn2nnc(-c3ccc(Cl)cc3)n2)C(C(=O)NCC2CCCO2)c2ccc(C)cc2)cc1 (configuration not stated)	-5	61*	0	-1	-4	-6	22	-1	-7
O=C(c1cc(-c2ccncc2)nc2ccccc12)N1CCOCC1	5	-3	4	2	-3	-4	nt	nt	nt
O=C(NC(=S)Nc1ccccc1Cl)c1cncc(C#Cc2ccccc2)c1	29	15	46	5	-3	31	nt	nt	nt
O=C(CSc1nnc(C23CC4CC(CC(C4)C2)C3)o1)Nc1ccc(N2CCOCC2)c(Cl)c1	-12	58*	-6	7	2	2	19	-2	-7
CN1CCCN(Cc2ccccc2C(F)(F)F)CC1	6	-9	-5	-4	-4	1	nt	nt	nt
CCOc1ccc(S(=O)(=O)Nc2ccccc2C(=O)NCC2CCCO2)cc1 (configuration not stated)	4	-5	10	-5	2	0	nt	nt	nt
Cc1ccc(C(=O)C2CCN(C(=O)c3ccc(C)cc3)CC2)cc1	8	57*	9	1	-1	-1	32	0	-14
CCCOc1ccc(C(=O)N2CCN(c3ccc(NC(=O)CC)cc3Cl)CC2)cc1	0	70*	-2	4	1	-6	59*	0	3
CCOC(=O)c1c(C)nc(C)c(C(=O)OCC)c1-c1cccc([N+](=O)[O-])c1	nt	59*	nt	-1	nt	-3	35	0	7
Cc1onc(-c2ccccc2)c1C(=O)OCC(=O)N(CC(C)C)c1c(N)n(Cc2ccccc2)c(=O)[nH]c1=O	10	3	1	2	-3	5	nt	nt	nt
O=C1c2ccccc2-c2nnc(-c3ccc(O)cc3)cc21	-3	19	8	-4	0	14	nt	nt	nt
Cc1onc(-c2ccccc2)c1C(=O)N/N=C/c1cc2c(cc1Br)OCO2	5	7	-1	-2	0	-6	nt	nt	nt
CNC(=S)N1N=C(c2ccc(Br)cc2)CC1c1ccc(Br)cc1 (configuration not stated)	7	80*	2	-2	0	1	70*	2	8
O=C(c1nc2ccc(Cl)cn2c1CNCC[C@@H]1C[C@@H]2C=C[C@H]1C2)N1CCCCCCC1	9	61*	4	-5	-4	-6	42	0	2
CC(=O)Nc1cccc(C(=O)/C=C/c2ccc(/C=C/C(=O)c3cccc(NC(C)=O)c3)cc2)c1	-7	nt	nt	nt	1	nt	nt	nt	nt
CCn1cc(/C=C(\NC(=O)c2ccccc2)C(=O)N2CCOCC2)c2ccccc21	-5	4	5	10	2	0	nt	nt	nt
O=C(COC(=O)CCc1nc2ccccc2c(=O)[nH]1)Nc1ccc(OC(F)(F)F)cc1	12	0	4	9	-1	3	nt	nt	nt
Cc1cccc(OCC(=O)N2CCC(c3ccccc3)C2)c1 (configuration not stated)	-3	46*	-9	-8	1	1	44	1	3
O=C(OCc1nnc(-c2ccc([N+](=O)[O-])cc2)o1)C1CCN(C(=O)c2ccc(Cl)cc2)CC1	-27	50*	4	-2	4	-18	15	4	4
CCOC(=O)C1=C(COC(=O)c2ccc([N+](=O)[O-])s2)NC(=O)NC1C (configuration not stated)	10	-51	-1	8	5	-11	nt	nt	nt
SMILES	APJ antagonist	EBI2 antag	CCR6 antag	HTR2A ag	APJ agonist	CXCR6 block	EBI2 antag conf	EBI2 agonist	bGal counter
O=C(O)c1cccc(-c2csc(C(O)c3ccc(F)c(F)c3)n2)c1 (configuration not stated)	nt	-6	nt	3	nt	12	nt	nt	nt
CCc1nc2ccc(C(=O)NCCOc3ccc(OC)cc3)cn2c1N(CC)CCOC	nt	45*	nt	4	nt	-3	37	2	0
Cc1ccsc1C1Nc2ccc3ncccc3c2C2=C1C(=O)CC(C)(C)C2 (configuration not stated)	-18	94*	18	-5	0	12	76*	0	3
CCc1ccccc1NC(=O)CN1CCN(C(=O)CNC(=O)Cc2cccc3ccccc23)CC1	-1	4	-4	6	0	-13	nt	nt	nt
COc1ccccc1N1CCN(C(=O)c2oc3ccc(Br)cc3c2C)CC1	-2	75*	-4	-1	-2	-7	45	2	0
O=C(Nc1ccc(S(=O)(=O)N2CCCC2)cc1)C1CC(=O)N(c2ccccc2)C1 (configuration not stated)	-34	-4	15	-4	0	-4	nt	nt	nt
CCc1ccc(NC(=O)c2ccc(F)c(S(=O)(=O)N(CC)c3ccccc3)c2)cc1	-7	45*	21	5	2	2	38	-1	-22
CN1CCN(C(=O)/C(C#N)=C/c2ccc(OC(F)F)cc2)CC1	nt	-18	-5	0	nt	3	nt	nt	nt
CCC(C)C(=O)Nc1nnc(-c2cccs2)s1 (configuration not stated)	12	2	0	3	1	-5	nt	nt	nt
O=C(CN1CCN(S(=O)(=O)c2ccc(Br)cc2)CC1)N/N=C/c1ccncc1	19	54*	4	5	-3	-17	32	0	7
C[C@H]1COC[C@@H](C/C=C/c2ccccc2)N1c1ccccc1	nt	7	nt	-3	nt	-6	nt	nt	nt
O=[N+]([O-])c1cc(-c2cnc3ccccc3n2)ccc1Oc1ccc(Br)cc1	-11	46*	13	0	2	4	42	0	3
COc1ccc(N2CCN(Cc3cc(=O)oc4ccc(Cl)cc34)CC2)cc1	-2	17	6	2	10	0	nt	nt	nt
CC1(C(=O)Nc2cccc3ncccc23)CCN1C(=O)Cc1ccc(-c2ccccc2)cc1 (configuration not stated)	nt	69*	nt	-1	nt	-12	35	-2	-6
